Experimental data from ChEMBL document CHEMBL1144519, “A Pd(0) based cross-coupling approach to the synthesis of 2-amidopurines and their evaluation as CDK inhibitors” (Bioorg Med Chem, 2007).

How the values were obtained:
[1] = Inhibition of CDK1/Cyclin B from M phase starfish oocytes; parameters: species or system Marthasterias glacialis; conditions: oocyte
In short: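 CDK1/cyclin B extracted in homogenization buffer from M-phase Marthasterias glacialis oocytes and affinity-purified on p9CKShs1-Sepharose, eluted with free p9CKShs1. Read-out was P81 phosphocellulose binding, phosphoric acid washes and scintillation counting. Values are blank-subtracted, % of uninhibited activity, with DMSO controls.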

[2] = biological target: Cyclin-dependent kinase 5/CDK5 activator 1 (Homo sapiens, UniProt Q00535); assay: Inhibition of recombinant mammalian CDK5/p25 expressed in Escherichia coli
Sequence of Cyclin-dependent kinase 5/CDK5 activator 1 (Q00535 whole entry, the tested form may be a part): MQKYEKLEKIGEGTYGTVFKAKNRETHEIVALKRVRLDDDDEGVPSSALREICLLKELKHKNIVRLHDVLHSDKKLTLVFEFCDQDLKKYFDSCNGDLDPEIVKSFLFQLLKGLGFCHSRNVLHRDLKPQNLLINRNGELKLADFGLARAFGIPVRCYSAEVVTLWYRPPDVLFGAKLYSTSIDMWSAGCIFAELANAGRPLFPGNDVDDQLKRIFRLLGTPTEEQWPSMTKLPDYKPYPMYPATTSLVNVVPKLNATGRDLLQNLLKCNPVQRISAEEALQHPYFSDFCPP
Sequence of Cyclin-dependent kinase 5/CDK5 activator 1 (Q15078 whole entry, further chain, the tested form may be a part): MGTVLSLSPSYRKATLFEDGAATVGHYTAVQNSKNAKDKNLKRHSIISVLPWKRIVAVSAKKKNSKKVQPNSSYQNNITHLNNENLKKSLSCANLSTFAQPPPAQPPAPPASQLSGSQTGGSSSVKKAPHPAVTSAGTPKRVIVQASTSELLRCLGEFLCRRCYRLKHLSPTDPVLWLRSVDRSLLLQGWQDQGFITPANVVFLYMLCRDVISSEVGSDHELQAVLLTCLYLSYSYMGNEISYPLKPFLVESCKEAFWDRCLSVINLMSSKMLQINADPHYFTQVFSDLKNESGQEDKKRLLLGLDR
In short: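 Kinase was CDK5 with p25, a truncated p35 activator. Phosphate incorporation was measured on P81 phosphocellulose paper by scintillation counting. Activity is blank-corrected and expressed as % of activity without inhibitor, with DMSO controls.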

Row | SMILES | IC50 [1] [nM] | IC50 [2] [nM]
1 | CC(C)C(=O)Nc1nc(NCc2ccc(Cl)cc2)c2ncn(C(C)C)c2n1 | 1200 | 900
2 | CCCC(=O)Nc1nc(NCc2ccc(Cl)cc2)c2ncn(C(C)C)c2n1 | 2900 | 2100
3 | COCCNc1nc(C(=O)NC(C)C)nc2c1ncn2C(C)C | 8300 | 13000
4 | COc1ccc(CNc2nc(C(=O)NCC(C)C)nc3c2ncn3C(C)C)cc1 | 2400 | 2100
5 | COc1ccc(CNc2nc(NC(=O)C(C)C)nc3c2ncn3C(C)C)cc1 | 940 | 1300
6 | CCCC(=O)Nc1nc(NCCOC)c2ncn(C(C)C)c2n1 | 13000 | 10000
7 | COc1ccc(C(=O)Nc2nc(NCc3ccc(Cl)cc3)c3ncn(C(C)C)c3n2)cc1 | 40000 | 19000
8 | COCCNc1nc(C(=O)NCC(C)C)nc2c1ncn2C(C)C | 7200 | 16000
9 | COc1ccc(CNc2nc(NC(=O)c3ccc(OC)cc3)nc3c2ncn3C(C)C)cc1 | 4600 | 3400
10 | COCCNc1nc(NC(=O)C(C)C)nc2c1ncn2C(C)C | – | 7000
11 | COCCNc1nc(NC(=O)CC(C)=O)nc2c1ncn2C(C)C | > 10000 | –
12 | CC(C)CC(=O)Nc1nc(NCc2ccc(Cl)cc2)c2ncn(C(C)C)c2n1 | 3000 | 1600
13 | COc1ccc(CNc2nc(NC(=O)CC(C)=O)nc3c2ncn3C(C)C)cc1 | 2400 | 1600
14 | COCCNc1nc(NC(=O)c2ccc(OC)cc2)nc2c1ncn2C(C)C | > 10000 | –
15 | COc1ccc(CNc2nc(NC(=O)CC(C)C)nc3c2ncn3C(C)C)cc1 | 2300 | 1800
16 | COc1ccc(CNc2nc(C(=O)NC(C)C)nc3c2ncn3C(C)C)cc1 | 2300 | 2400
17 | CC(C)NC(=O)c1nc(NCc2ccc(Cl)cc2)c2ncn(C(C)C)c2n1 | 1700 | 2000
18 | CCCC(=O)Nc1nc(NCc2ccc(OC)cc2)c2ncn(C(C)C)c2n1 | 4400 | 3900
19 | COCCNc1nc(NC(=O)CC(C)C)nc2c1ncn2C(C)C | 9600 | 6600
